The campaign covered roughly 340,000 compounds. About 3,000 (0.88%) were called active. Shown is part of a subset that was picked to be rich in actives. A number with no mark means an inactive call.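 How the source made its calls: active means inhibition above about 50% at 20 µM (limit read from the data); inactive means the rest.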
Target: Carboxy-terminal domain RNA polymerase II polypeptide A small phosphatase 1 (Homo sapiens) (UniProt Q9GZU7)
Assay: inhibition of human SCP1 dephosphorylation activity – biochemical, colorimetric, uHTS, primary screen (AID 493091);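 further: plate controls were DMSO wells with enzyme for no effect and wells lacking enzyme for full effect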
Conditions: Recombinant Scp1, phosphopeptide, malachite green phosphate absorbance; at 20 µM; stronger effect = higher value
Procedure, shortened: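 Test system: SCP-1 phosphatase catalytic domain, residues 76-261; measured by: colorimetric phosphate reagent with accelerator and stabiliser, absorbance at 630 nm; timing: enzyme reaction 45 min at room temperature, colour 5 min, stabilisation 30 min; also added: Phosphorylated 17-residue peptide substrate; compound dosing: one concentration, 20 µM, with 1.0% DMSO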

Sequence of Carboxy-terminal domain RNA polymerase II polypeptide A small phosphatase 1 (Homo sapiens) (Q9GZU7 76-261 limits assumed): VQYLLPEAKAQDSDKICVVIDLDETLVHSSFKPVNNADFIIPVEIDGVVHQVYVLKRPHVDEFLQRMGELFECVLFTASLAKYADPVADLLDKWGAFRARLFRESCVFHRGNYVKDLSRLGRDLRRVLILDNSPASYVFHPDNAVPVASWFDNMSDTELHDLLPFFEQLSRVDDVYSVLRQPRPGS

SMILES	inhibition
Nc1ccccc1SC(C[N+](=O)[O-])c1ccccc1 (stereo unspecified)	2.72%
O=C1NN(c2ccccc2)C(=O)/C1=C/c1ccc(-c2cccc(C(=O)O)c2)o1	52% (active)
CCOC(=O)CCCCCC(=O)Nc1ccc2c(c1)CC(=O)N([C@@H](C)CO)C[C@H](C)[C@@H](CN(C)Cc1ccccc1)O2	-4.43%
CC(C)C(O)C1CCN(Cc2nc(Cc3ccccc3Cl)no2)CC1 (stereo unspecified)	-2.82%
Cc1ccc(N=Cc2c(O)cc(C)oc2=O)c(C)c1	-1.31%
O=C(Nc1cc2c3c(c1)CC(=O)N3CCC2)c1ccccc1F	-6.14%
CCOC(=O)Cc1cc(=O)[nH]c(/N=C(\N)Nc2ccc(OC)cc2)n1	-0.71%
Cc1ccc(S(=O)(=O)Nc2nc(C)cc(-n3nc(C)cc3C)n2)cc1	84.1% (active)
O=C(c1ccc2c(c1)OCO2)N1CCN(C(=O)c2ccco2)CC1	-10.7%
CCn1c(=S)sc2c(=O)n(CC(=O)Nc3cccc(Br)c3)c(C)nc21	-11%
Cc1c(CCO)c(=O)n(-c2ccccc2)n1S(=O)(=O)c1ccc(F)cc1	-6.22%
COc1ccc(/C(O)=C2/C(=O)C(=O)N(CC3CCCO3)C2c2ccc(OC)c(OC)c2)cc1 (stereo unspecified)	-4.81%
O=C(NNC(=O)c1ccc2ccccc2c1)c1ccc(Cl)cc1	99.5% (active)
Cc1noc(C)c1S(=O)(=O)N(C)C[C@H]1Oc2ccc(NC(=O)C3CCCCC3)cc2C(=O)N([C@H](C)CO)C[C@@H]1C	-2.33%
COc1cccc(/C=N/NC(=O)c2[nH]nc3c2CCc2ccccc2-3)c1O	89% (active)
CC1CCCCC1NC(=O)c1cn(C)c2ccc(S(=O)(=O)N3CCOCC3)cc2c1=O (stereo unspecified)	-8.17%
CC(C)(C)c1cc2cccnc2n1Cc1cccc(F)c1	-1.78%
COc1cc(/C=C/C2=CC(C)(C)NC(=S)N2)cc(OC)c1OC	83.9% (active)
O=C(CCS(=O)(=O)c1ccc(Br)cc1)NCCc1ccc(Cl)cc1	80% (active)
Cc1nn(Cc2ccccc2)c(C)c1C(=O)NCCN1C(=O)S/C(=C\c2ccc(F)cc2)C1=O	-5.22%
Cc1ccc(CCCOC(=O)C[N+]2(C)CCCC2)cc1	101% (active)
Clc1ccccc1CSc1nnc(-c2ccco2)c(-c2ccco2)n1	76.5% (active)
O=C(Cn1cnc2ccccc2c1=O)Nc1cccc(S(=O)(=O)N2CCCCC2)c1	-7.43%

SMILES	inhibition
COC(=O)/C=C\C(=O)Nc1cccc([N+](=O)[O-])c1	-2.7%
CCN1/C(=C\c2ccc3ccccc3[n+]2CC)Sc2cc(C)ccc21	21.8%
COc1ccccc1C(=O)NN1C(=O)C2C3C=CC(O3)C2C1=O (stereo unspecified)	-11.3%
Cc1nnc(SCc2cccc(Cl)c2)n(N)c1=O	-7.11%
S=C(NCCCc1ccccc1)Nc1ccc(Br)cc1	-8.32%
CCNC(=S)NNC(=O)c1ccc2ncccc2c1	-9.05%
O=C(CNC(=O)c1n[nH]c2ccccc12)Nc1cc(Cl)ccc1Cl	5.8%
O=C1NC(c2ccccc2)Cc2ccncc21 (stereo unspecified)	5.3%
CC(C)(C)C1CCc2c(sc3nc(SCC(N)=O)nc(N)c23)C1 (stereo unspecified)	5.56%
Cc1ccc(NC(=O)COc2ccc(/C=N\NC(=O)c3cccnc3)cc2)cc1C	73% (active)
CCOc1ccc(C(=O)CCN2CCOCC2)cc1	-2.17%
Cc1nc2cc(NC(=O)CSc3nc4c(C)cccc4cc3C#N)ccc2s1	20.8%
O=C(Oc1ccc2c(c1)CCC2)N1CCOCC1	-4.77%
CC(=O)Nc1ccc(NC(=O)CSc2nnc(C3CC3)n2-c2ccccc2)cc1	3.64%
COc1ccc(Cc2nnc(SCC(=O)Nc3ccc(C)c(Cl)c3)[nH]c2=O)cc1	48%
CN(CCc1ccccn1)S(=O)(=O)c1ccc2c3c(cccc13)C(=O)N2	0.36%
O=C(COC(=O)c1ccc(O)cc1)Nc1nccs1	-1.45%
C[C@@H]1CN([C@@H](C)CO)C(=O)c2cc(NC(=O)C3CC3)ccc2O[C@H]1CN(C)C	-8.19%
CS(=O)(=O)N(CC(=O)NCc1ccco1)c1ccc2c(c1)OCO2	17.7%
CC(C)OCC(O)CN1CCN(C(c2ccccc2)c2ccccc2)CC1 (stereo unspecified)	-1.8%
CC(=O)c1cccc(NC(=O)C2COc3ccccc3O2)c1 (stereo unspecified)	-3.69%
Cc1ccc2c(c1)C(c1ccccc1)N(C(=O)c1ccc(S(=O)(=O)N3CCOCC3)cc1)CC(=O)N2 (stereo unspecified)	-1%
COc1ccc(NC(=O)CN(C)C(=O)/C=C/c2cn(Cc3ccccc3)nc2-c2cccnc2)cc1	97.8% (active)

Reference: PubChem BioAssay AID493091 (Sanford-Burnham Center for Chemical Genomics, 2011)
